Laboratory results published in ChEMBL document CHEMBL4130411, “Arylthiazole antibiotics targeting intracellular methicillin-resistant Staphylococcus aureus (MRSA) that interfere with bacterial cell wall synthesis” (Eur J Med Chem, 2017).
In brackets after ≈: the same amount, converted by molar mass. Activity calls are given as the source filed them. The calls are words filed in the database; no cut-off is given here.

Assays:
Staphylococcus aureus [1] = assay: Inhibition of cell wall synthesis in Staphylococcus aureus RN4220 NRS107 assessed as UDP-N-acetylmuramyl pentapeptide formation at 10 times MIC incubated for 30 mins by HPLC-MS analysis; assay type: functional, organism-based
Staphylococcus aureus [2] = assay: Bactericidal activity against methicillin-resistant Staphylococcus aureus NRS123 (USA400) assessed as time required for complete bacterial elimination after 24 hrs by time-kill assay; assay type: functional
Staphylococcus aureus [3] = assay: Antibacterial activity against methicillin-resistant Staphylococcus aureus USA300 NRS384 infected in Caenorhabditis elegans AU37 assessed as reduction in bacterial burden at 20 ug/ml after 18 hrs by microscopic analysis; assay type: functional
Staphylococcus aureus [4] = assay: Antibacterial activity against methicillin-resistant Staphylococcus aureus NRS123 (USA400) infected in mouse J774 cells assessed as reduction in bacterial colony forming units at 16 ug/ml after 24 hrs relative to control; assay type: functional
Method in brief: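 J774 macrophages in DMEM + 10% FBS, 37 °C, 5% CO2, infected with USA400 at MOI ~100:1; after 1 h, gentamicin (50 µg/mL) wash; agent at 16 µg/mL in triplicate; at time point, gentamicin wash, lysis in 0.1% Triton X-100, serial dilution, TSA plating 18-22 h at 37 °C; % CFU/mL reduction versus untreated; t-test.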

Staphylococcus aureus [5] = assay: Antibacterial activity against vancomycin-resistant Staphylococcus aureus isolate 4 after 20 hrs by broth microdilution assay; assay type: functional; conditions: isolate 4, 20 h
Staphylococcus aureus [6] = assay: Antibacterial activity against vancomycin-resistant Staphylococcus aureus isolate 10 after 20 hrs by broth microdilution assay; assay type: functional; conditions: isolate 10, 20 h
Staphylococcus aureus [7] = assay: Bactericidal activity against vancomycin-resistant Staphylococcus aureus isolate 10 incubated for 20 hrs followed by replating on tryptic soy agar plates and further incubated for 18 hrs by broth microdilution assay; assay type: functional
Method in brief: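 From MIC wells without visible growth, an aliquot was spotted onto Tryptic soy agar and incubated at 37 °C for at least 18 h; MBC = lowest concentration inhibiting 99.9% of bacterial growth.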

Staphylococcus aureus [8] = assay: Bactericidal activity against methicillin-resistant Staphylococcus aureus USA300 NRS384 incubated for 20 hrs followed by replating on tryptic soy agar plates and further incubated for 18 hrs by broth microdilution assay; assay type: functional
Staphylococcus aureus [9] = assay: Bactericidal activity against vancomycin-resistant Staphylococcus aureus isolate 4 incubated for 20 hrs followed by replating on tryptic soy agar plates and further incubated for 18 hrs by broth microdilution assay; assay type: functional
Staphylococcus aureus [10] = assay: Antibacterial activity against methicillin-resistant Staphylococcus aureus USA300 NRS384 after 20 hrs by broth microdilution assay; assay type: functional; conditions: USA300 NRS384, 20 h
Staphylococcus aureus [11] = assay: Antibacterial activity against methicillin-resistant Staphylococcus aureus NRS123 (USA400) after 20 hrs by broth microdilution assay; assay type: functional
Staphylococcus aureus [12] = assay: Bactericidal activity against Staphylococcus aureus RN4220 NRS107 incubated for 20 hrs followed by replating on tryptic soy agar plates and further incubated for 18 hrs by broth microdilution assay; assay type: functional
Staphylococcus aureus [13] = assay: Bactericidal activity against methicillin-resistant Staphylococcus aureus NRS123 (USA400) incubated for 20 hrs followed by replating on tryptic soy agar plates and further incubated for 18 hrs by broth microdilution assay; assay type: functional
Staphylococcus aureus [14] = assay: Antibacterial activity against Staphylococcus aureus RN4220 NRS107 after 20 hrs by broth microdilution assay; assay type: functional; conditions: RN4220 NRS107, 20 h
Bacillus subtilis [15] = assay: Inhibition of cell wall biosynthesis in Bacillus subtilis assessed as induction of formation of misshapen cells at 37.5 ug/ml incubated for 2 hrs by FM-4-64 staining based assay; assay type: functional, organism-based
Method in brief: (§1)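 B. subtilis was grown in LB at 37 °C to OD600 ~0.2, then treated for 2 h with or without the osmotic stabiliser MSM. Cells were stained with FM 4-64 (1 µg/mL, membranes), DAPI (1 µg/mL, DNA) and SYTOX Green (1 µg/mL, lysis). Morphology was scored by deconvolution fluorescence microscopy against untreated cells.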

Bacillus subtilis [16] = assay: Inhibition of cell wall biosynthesis in Bacillus subtilis assessed as induction of large bulges formation at 37.5 ug/ml incubated for 2 hrs by FM-4-64 staining based assay; assay type: functional, organism-based; method in brief: as §1
[17] = Half life in human liver microsomes in presence of NADPH by LC-MS/MS analysis; assay type: ADME, microsome; conditions: liver microsomes
Method in brief: (§2)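 Human liver microsomal protein was incubated in duplicate at 37 °C in 100 mM potassium phosphate, 2 mM NADPH, 3 mM MgCl2, pH 7.4. Samples were taken at 0, 10, 20, 40 and 60 min and stopped with ice-cold methanol containing an internal standard. Half-life was derived from depletion. CLint = ln(2)/(T1/2 × microsomal protein concentration).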

[18] = Half life in human liver microsomes in absence of NADPH by LC-MS/MS analysis; assay type: ADME, microsome
Method in brief: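 Human liver microsomes were incubated in duplicate at 37 °C in 100 mM potassium phosphate with 3 mM MgCl2, pH 7.4, without NADPH to detect NADPH-free degradation. Aliquots were taken at 0, 10, 20, 40 and 60 min and quenched in ice-cold methanol containing an internal standard, then held at least 10 min at -20 °C before water was added. Half-life was taken from compound depletion.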

[19] = Intrinsic clearance in human liver microsomes in presence of NADPH by LC-MS/MS analysis; assay type: ADME, microsome; conditions: read-out: CLH; method in brief: as §2
Staphylococcus aureus [20] = assay: Bactericidal activity against methicillin-resistant Staphylococcus aureus USA200 NRS383 incubated for 20 hrs followed by replating on tryptic soy agar plates and further incubated for 18 hrs by broth microdilution assay; assay type: functional
Staphylococcus aureus [21] = assay: Antibacterial activity against methicillin-resistant Staphylococcus aureus USA100 NRS382 after 20 hrs by broth microdilution assay; assay type: functional; conditions: USA100 NRS382, 20 h
Staphylococcus aureus [22] = assay: Bactericidal activity against methicillin-resistant Staphylococcus aureus USA100 NRS382 incubated for 20 hrs followed by replating on tryptic soy agar plates and further incubated for 18 hrs by broth microdilution assay; assay type: functional
Staphylococcus aureus [23] = assay: Antibacterial activity against methicillin-resistant Staphylococcus aureus USA200 NRS383 after 20 hrs by broth microdilution assay; assay type: functional; conditions: USA200 NRS383, 20 h
Bacillus subtilis [24] = assay: Inhibition of cell wall biosynthesis in Bacillus subtilis assessed as induction of formation of misshapen cells at 1.875 ug/ml incubated for 2 hrs by FM-4-64 staining based assay; assay type: functional, organism-based
Method in brief: (§3)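 B. subtilis grown in LB at 37 °C to OD600 ~0.2, then treated with or without the osmotic stabiliser MSM for 2 h; stained with FM 4-64 (1 µg/mL, membranes), DAPI (1 µg/mL, DNA) and SYTOX Green (1 µg/mL, lysis); imaged by deconvolution fluorescence microscopy.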

Bacillus subtilis [25] = assay: Inhibition of cell wall biosynthesis in Bacillus subtilis assessed as induction of large bulges formation at 1.875 ug/ml incubated for 2 hrs by FM-4-64 staining based assay; assay type: functional, organism-based; method in brief: as §3

SMILES	MIC (Staphylococcus aureus [6])	MBC (Staphylococcus aureus [7])	MBC (Staphylococcus aureus [8])	MIC (Staphylococcus aureus [10])	MIC (Staphylococcus aureus [11])	MBC (Staphylococcus aureus [12])	MBC (Staphylococcus aureus [13])	MBC (Staphylococcus aureus [20])	MBC (Staphylococcus aureus [22])	also measured
CN[C@H](CC(C)C)C(=O)N[C@H]1C(=O)N[C@@H](CC(N)=O)C(=O)N[C@H]2C(=O)N[C@H]3C(=O)N[C@H](C(=O)N[C@H](C(=O)O)c4cc(O)cc(O)c4-c4cc3ccc4O)[C@H](O)c3ccc(c(Cl)c3)Oc3cc2cc(c3O[C@@H]2O[C@H](CO)[C@@H](O)[C@H](O)[C@H]2O[C@H]2C[C@](C)(N)[C@H](O)[C@H](C)O2)Oc2ccc(cc2Cl)[C@H]1O [VANCOMYCIN]	≥ 512 µg/mL	> 512 µg/mL								inhibition (Staphylococcus aureus [1]): Active; Time (Staphylococcus aureus [2]): 24 h; Activity (Staphylococcus aureus [3]): inactive; Activity (Staphylococcus aureus [4]): inactive; MIC (Staphylococcus aureus [5]): > 512 µg/mL
Cc1nc(-c2ccc(-c3ccccc3)cc2)sc1-c1cnc(NC(=N)N)s1	8 µg/mL (≈ 20.4 µM)	8 µg/mL (≈ 20.4 µM)	16 µg/mL (≈ 40.9 µM)	8 µg/mL (≈ 20.4 µM)	16 µg/mL (≈ 40.9 µM)	32 µg/mL (≈ 81.7 µM)	16 µg/mL (≈ 40.9 µM)			MBC (Staphylococcus aureus [9]): 8 µg/mL (≈ 20.4 µM); MIC (Staphylococcus aureus [5]): 8 µg/mL (≈ 20.4 µM); MIC (Staphylococcus aureus [14]): 16 µg/mL (≈ 40.9 µM)
CCCCc1ccc(-c2nc(C)c(-c3cnc(N)s3)s2)cc1	> 64 µg/mL	> 64 µg/mL	> 64 µg/mL	> 64 µg/mL	> 64 µg/mL		> 64 µg/mL			
N[C@@H]1CONC1=O										inhibition (Bacillus subtilis [15]): Active; inhibition (Bacillus subtilis [16]): Active
CCCCc1ccc(-c2nc(C)c(-c3cnc(NC(=N)N)s3)s2)cc1	8 µg/mL (≈ 21.5 µM)	8 µg/mL (≈ 21.5 µM)	16 µg/mL (≈ 43.1 µM)	16 µg/mL (≈ 43.1 µM)	16 µg/mL (≈ 43.1 µM)	32 µg/mL (≈ 86.1 µM)	16 µg/mL (≈ 43.1 µM)			MBC (Staphylococcus aureus [9]): 8 µg/mL (≈ 21.5 µM); MIC (Staphylococcus aureus [5]): 8 µg/mL (≈ 21.5 µM); MIC (Staphylococcus aureus [14]): 16 µg/mL (≈ 43.1 µM)
Cc1nc(-c2ccc3ccccc3c2)sc1-c1cnc(N)s1	> 64 µg/mL	> 64 µg/mL	> 64 µg/mL	> 64 µg/mL	> 64 µg/mL		> 64 µg/mL			
CCCCc1ccc(-c2nc(C)c(-c3cnc(-c4cccnc4)s3)s2)cc1	> 64 µg/mL	> 64 µg/mL	16 µg/mL (≈ 40.9 µM)	16 µg/mL (≈ 40.9 µM)	16 µg/mL (≈ 40.9 µM)	32 µg/mL (≈ 81.7 µM)	16 µg/mL (≈ 40.9 µM)			MBC (Staphylococcus aureus [9]): > 64 µg/mL; MIC (Staphylococcus aureus [5]): > 64 µg/mL; MIC (Staphylococcus aureus [14]): 16 µg/mL (≈ 40.9 µM)
CCCCc1ccc(-c2nc(C)c(/C(C)=N/NC(=N)N)s2)cc1										half-life [17]: 28.8 min; t1/2 [18]: > 240 min; microsomal CLint [19]: 80.3 µL/min/mg
Cc1nc(-c2ccc3ccccc3c2)sc1-c1cnc(-c2cccnc2)s1	16 µg/mL (≈ 41.5 µM)	16 µg/mL (≈ 41.5 µM)	64 µg/mL (≈ 166 µM)	16 µg/mL (≈ 41.5 µM)	16 µg/mL (≈ 41.5 µM)		> 64 µg/mL	> 64 µg/mL	> 64 µg/mL	MIC (Staphylococcus aureus [21]): 8 µg/mL (≈ 20.8 µM); MIC (Staphylococcus aureus [23]): 8 µg/mL (≈ 20.8 µM)
Cc1nc(-c2ccc(-c3ccccc3)cc2)sc1-c1cnc(-c2cccnc2)s1	16 µg/mL (≈ 38.9 µM)	16 µg/mL (≈ 38.9 µM)	64 µg/mL (≈ 156 µM)	16 µg/mL (≈ 38.9 µM)	16 µg/mL (≈ 38.9 µM)		> 64 µg/mL	> 64 µg/mL	> 64 µg/mL	MIC (Staphylococcus aureus [21]): 8 µg/mL (≈ 19.4 µM); MIC (Staphylococcus aureus [23]): 8 µg/mL (≈ 19.4 µM)
CC(=O)NC[C@H]1CN(c2ccc(N3CCOCC3)c(F)c2)C(=O)O1 [LINEZOLID]		16 µg/mL (≈ 47.4 µM)	16 µg/mL (≈ 47.4 µM)			32 µg/mL (≈ 94.9 µM)	32 µg/mL (≈ 94.9 µM)	32 µg/mL (≈ 94.9 µM)	16 µg/mL (≈ 47.4 µM)	MBC (Staphylococcus aureus [9]): 8 µg/mL (≈ 23.7 µM)
CCCCc1ccc(-c2nc(C)c(-c3cnc(NN)s3)s2)cc1	> 64 µg/mL	> 64 µg/mL	16 µg/mL (≈ 46.4 µM)	16 µg/mL (≈ 46.4 µM)	16 µg/mL (≈ 46.4 µM)	32 µg/mL (≈ 92.9 µM)	16 µg/mL (≈ 46.4 µM)			MIC (Staphylococcus aureus [14]): 16 µg/mL (≈ 46.4 µM)
Cc1nc(-c2ccc3ccccc3c2)sc1-c1cnc(NN)s1	16 µg/mL (≈ 47.3 µM)	16 µg/mL (≈ 47.3 µM)	64 µg/mL (≈ 189 µM)	16 µg/mL (≈ 47.3 µM)	16 µg/mL (≈ 47.3 µM)		> 64 µg/mL	> 64 µg/mL	> 64 µg/mL	MIC (Staphylococcus aureus [21]): 8 µg/mL (≈ 23.6 µM); MIC (Staphylococcus aureus [23]): 8 µg/mL (≈ 23.6 µM)
Cc1nc(-c2ccc(-c3ccccc3)cc2)sc1-c1cnc(N)s1	> 64 µg/mL	> 64 µg/mL	> 64 µg/mL	> 64 µg/mL	> 64 µg/mL		> 64 µg/mL			
Cc1nc(-c2ccc(-c3ccccc3)cc2)sc1-c1cnc(NN)s1	16 µg/mL (≈ 43.9 µM)	16 µg/mL (≈ 43.9 µM)	64 µg/mL (≈ 176 µM)	16 µg/mL (≈ 43.9 µM)	16 µg/mL (≈ 43.9 µM)		> 64 µg/mL	> 64 µg/mL	> 64 µg/mL	MIC (Staphylococcus aureus [21]): 8 µg/mL (≈ 21.9 µM); MIC (Staphylococcus aureus [23]): 8 µg/mL (≈ 21.9 µM)
Cc1onc(-c2ccccc2)c1C(=O)N[C@@H]1C(=O)N2[C@@H]1SC(C)(C)[C@@H]2C(=O)O										inhibition (Bacillus subtilis [24]): Active; inhibition (Bacillus subtilis [25]): Active
